Measurements gathered from unrelated publications.
Target: Serine/threonine-protein kinase WNK2 (WNK2, Homo sapiens, UniProt Q9Y3S1)

| Compound | read-out | method | tested at | remaining binding [%] |
| --- | --- | --- | --- | --- |
| COc1ccnn2ncc(-c3ccnc(N(C)C)n3)c12 | binding |  | 1 µM | 100 |
| CNCc1ccccc1-c1csc([C@H](C)Nc2nc(C)nc3cc(OC)c(OC)cc23)c1 | cell-free assay | competition with immobilised ligand | 1 µM | 99 |
| C[C@@H]1CCN(c2nccc(-c3cnn4ncccc34)n2)C1 | binding |  | 1 µM | 100 |
| Cc1c(NC(=O)c2cc(C(N)=O)nc3cc(F)ccc23)c(C(F)(F)F)nn1Cc1ccc(C(C)(C)C)cc1 | cell-free assay | competition with immobilised ligand | 1 µM | 100 |
| Cc1cnn2ncc(-c3ccnc(N(C)C)n3)c2c1 | binding |  | 1 µM | 100 |
| c1cncc(-c2cccc(Nc3nccc(NC4CCCCC4)n3)c2)c1 | binding | competition with immobilised ligand | 10 µM | 100 |
| COc1cnc(Nc2cccc(S(N)(=O)=O)c2)nc1N1CCN(c2ccccc2)CC1 | binding | competition with immobilised ligand | 1 µM | 35 |
| COc1ncc2cc3ccccc3nc2c1C#N | cell-free assay | competition with immobilised ligand | 5 µM | 100 |
| Nc1ncc2c(n1)-c1c([nH]c3ccc(C#CC4CC4)cc13)CCCC2 | binding | competition with immobilised ligand | 1 µM | 100 |
| F[C@@H]1CCN(c2nccc(-c3cnn4ncccc34)n2)C1 | binding |  | 1 µM | 100 |
| C[C@@H](c1cccc(C#N)c1)n1cc(Cl)cc(C(N)=O)c1=N | cell-free assay | competition with immobilised ligand | 1 µM | 67 |
| N[C@@H]1CCN(c2nccc(-c3cnn4ncccc34)n2)C1 | binding |  | 1 µM | 95 |
| O=C(Nc1c[nH]nc1C(=O)NC1CCNCC1)c1cc(F)cc(F)c1 | binding | competition with immobilised ligand | 1 µM | 100 |
| O=C(c1ccc(Nc2ncc(Cl)c(-c3ccc(Cl)s3)n2)cc1)N1CCC(N2CCCC2)CC1 | binding | competition with immobilised ligand | 1 µM | 88 |
| CCc1ccccc1C(=O)Nc1n[nH]c2c(C)c(F)c(C3C(C#N)=C(C)N(C)C(C)=C3C#N)cc12 | cell-free assay | competition with immobilised ligand | 1 µM | 100 |
| CN(C)c1nccc(-c2cnc3ncccn23)n1 | binding |  | 1 µM | 94 |
| O=C(NCCCN1CCOCC1)c1ccc(Nc2ncc(Cl)c(-c3ccc(Cl)s3)n2)cc1 | binding | competition with immobilised ligand | 1 µM | 92 |
| COc1ccc2c(c1)O[C@@H](c1ccc(OC)c(OC)c1)C[C@H]2NC(=O)C1(c2ccc3c(c2)OC(F)(F)O3)CC1 | cell-free assay | competition with immobilised ligand | 1 µM | 84 |
| O=C(NCCCN1CCOCC1)c1ccc(Nc2nccc(-c3cc4ccccc4s3)n2)cc1 | binding | competition with immobilised ligand | 1 µM | 60 |
| Cc1c[nH]c2nccc(Oc3c(F)cc(Nc4cc(Cl)nc(N)n4)cc3F)c12 | cell-free assay | competition with immobilised ligand | 0.1 µM | 96 |
